According to publication PMC3042036 (Pharmacological research : the official journal of the …, 2010):

Columns and labels:
P-gp (human MDR1) = P-gp (human MDR1) (Homo sapiens, UniProt P08183); experiment: MDCK-MDR bi-directional permeability assay; settings: dog, MDCK-MDR1, pH 7.4
[1] = target: T1, Pgp (human MDR1) in MDCK-MDR cells (Homo sapiens, UniProt P08183); experiment: MDCK-MDR bi-directional permeability assay; settings: 5 μM test compound; for Papp (A-B) / Papp (B-A): pH 7.4
brain acetyl-tubulin = experiment: Brain acetyl-tubulin ELISA after administration to mice; type: in vivo, mice (B6C3F1); settings: for Brain acetyl-tubulin relative to vehicle: 16 hours after dosing
Summary of the method: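 Young male B6C3F1 mice (2–3 months) get a single i.p. dose of test compound in DMSO (~40 μl, scaled to body weight), n=3–6 per group. Brain hemispheres are sonicated 1:5 w/v in RIPA with protease inhibitors and trichostatin A. Sandwich ELISA uses 12G10 α-tubulin capture and HRP-acetyl-tubulin detection at 450 nm. Inputs run from 60 to 2.2 ng/μl in duplicate and are fit to the vehicle input curve.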

[2] = target: T1, Pgp (human MDR1) in MDCK-MDR cells; experiment: Inhibition of Pgp-mediated transport of digoxin in MDCK-MDR cells; settings: 10 μM digoxin + 5 μM test compound
[3] = Plasma and brain compound concentrations after i.p. administration to mice; type: in vivo, mice (B6C3F1); settings: for concentration at 2 h / Kp at 2 h: 5 mg/kg; for Plasma drug level / Brain drug level / B/P (Brain-to-Plasma ratio): mice; for B/P (Brain-to-Plasma ratio): total drug
Summary of the method: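 Male B6C3F1 mice are dosed i.p. with test compound in DMSO. Brains are sonicated in 10 mM ammonium acetate, pH 5.7 (1:2 w/v). Plasma comes from blood collected with EDTA and spun 10 min at 4500g, 4°C. Each 50 μl aliquot is precipitated with 0.2 ml acetonitrile and spun at 15,000g. Supernatants are quantified by LC-MS/MS.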

[4] = test system: Tg mice that express human tau; settings: cited from earlier work
[5] = test system: optic nerve (ON) acetyl-tubulin; experiment: Optic nerve acetyl-tubulin ELISA after administration to mice; type: in vivo, mice (B6C3F1); settings: 1, 3 and 10 mg/kg i.p., 16 hours after dosing
Summary of the method: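 Male B6C3F1 mice (2–3 months, n=3/treatment) get a single i.p. dose of test compound in DMSO, volume scaled to body weight. Optic nerves are taken 16 hours later and sonicated 1:5 w/v in RIPA with inhibitors. Acetyl-tubulin is measured by α-tubulin-capture/HRP-acetyl-tubulin ELISA at 450 nm, using duplicate serial inputs. Values are read off a vehicle-control input curve and normalized to vehicle mice.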

[6] = test system: acetyl-tubulin in PC12 cells; experiment: Acetyl-tubulin levels in PC12 cells; type: cell-based; settings: 24 hours treatment, increasing concentrations
[7] = male, B6C3F1, mouse, brain, intraperitoneal, 3 mg/kg
[8] = male, B6C3F1, mouse, brain, ip, 10 mg/kg
[9] = male, B6C3F1, mouse, brain/plasma, ip
[10] = male, B6C3F1, mouse, plasma, ip

T1 sequence (P08183 whole entry): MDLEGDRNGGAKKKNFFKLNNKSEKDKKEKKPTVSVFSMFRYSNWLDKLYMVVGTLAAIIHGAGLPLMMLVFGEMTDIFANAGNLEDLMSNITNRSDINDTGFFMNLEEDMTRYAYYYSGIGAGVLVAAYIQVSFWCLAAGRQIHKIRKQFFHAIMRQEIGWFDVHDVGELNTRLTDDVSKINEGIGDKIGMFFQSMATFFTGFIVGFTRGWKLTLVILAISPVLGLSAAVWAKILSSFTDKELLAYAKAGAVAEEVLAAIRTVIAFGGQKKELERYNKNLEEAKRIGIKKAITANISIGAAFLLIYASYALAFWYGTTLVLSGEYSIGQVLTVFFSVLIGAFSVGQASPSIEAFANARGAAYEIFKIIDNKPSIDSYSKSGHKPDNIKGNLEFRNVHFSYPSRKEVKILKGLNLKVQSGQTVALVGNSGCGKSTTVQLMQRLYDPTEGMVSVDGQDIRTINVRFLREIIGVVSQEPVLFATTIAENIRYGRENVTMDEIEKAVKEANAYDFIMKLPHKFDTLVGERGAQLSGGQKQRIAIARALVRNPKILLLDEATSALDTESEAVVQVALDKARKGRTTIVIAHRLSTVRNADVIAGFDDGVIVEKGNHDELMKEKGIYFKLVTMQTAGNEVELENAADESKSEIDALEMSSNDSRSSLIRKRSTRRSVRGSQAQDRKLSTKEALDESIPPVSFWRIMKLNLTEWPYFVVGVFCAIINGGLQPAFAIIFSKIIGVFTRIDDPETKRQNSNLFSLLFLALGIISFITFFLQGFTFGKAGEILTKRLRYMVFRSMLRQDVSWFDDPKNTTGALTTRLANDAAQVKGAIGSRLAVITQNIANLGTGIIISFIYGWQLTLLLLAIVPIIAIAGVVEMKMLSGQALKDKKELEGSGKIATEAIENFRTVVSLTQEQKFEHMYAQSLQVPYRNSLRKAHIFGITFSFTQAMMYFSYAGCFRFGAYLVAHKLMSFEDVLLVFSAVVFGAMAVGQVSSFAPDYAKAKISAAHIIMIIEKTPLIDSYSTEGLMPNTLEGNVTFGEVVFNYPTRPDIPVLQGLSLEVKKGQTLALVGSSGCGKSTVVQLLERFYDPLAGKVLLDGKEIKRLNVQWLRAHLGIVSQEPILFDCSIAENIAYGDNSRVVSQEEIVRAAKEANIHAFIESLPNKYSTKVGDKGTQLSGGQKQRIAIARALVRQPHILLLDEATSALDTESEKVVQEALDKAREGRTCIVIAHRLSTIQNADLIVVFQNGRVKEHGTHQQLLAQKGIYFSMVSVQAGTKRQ
P-gp (human MDR1), sequence (P08183 whole entry): as above

concentration at 2 h ([3]; male, B6C3F1, mouse, brain, ip)	concentration at 2 h [3, 10]	SMILES	concentration at 24 h [3, 8]	Kp at 2 h [3, 9]	Plasma drug level ([3]; i.p. 10 mg/kg, 24 hours)	ON acetyl-tubulin relative to vehicle (in words) [5]	Papp (A-B) [1]	Papp (B-A) [1]	Brain drug level ([3]; i.p. 5 mg/kg, 2 hours)	Plasma drug level ([3]; i.p. 5 mg/kg, 2 hours)	B/P (Brain-to-Plasma ratio) ([3]; i.p. 5 mg/kg, 2 hours)	Brain drug level ([3]; i.p. 10 mg/kg, 24 hours)	also measured
–	–	C/C1=C/C[C@@H](/C(C)=C/c2csc(CO)n2)OC(=O)C[C@H](O)C(C)(C)C(=O)[C@H](C)[C@@H](O)[C@@H](C)/C=C/C1 [CNDR-88]	–	–	6.1 ng/mL	neither CNDR-86 nor CNDR-88 elicited a change at any dose	0.8 10^−6 cm/s	58.6 10^−6 cm/s	30 ng/g	12 ng/mL	2.6	45 ng/g	B/P (Brain-to-Plasma ratio) ([3]; i.p. 10 mg/kg, 24 hours): 7.3
–	–	C/C1=C/C[C@@H](/C(C)=C/c2csc(CO)n2)OC(=O)C[C@H](O)C(C)(C)C(=O)[C@H](C)[C@@H](O)[C@@H](C)CCC1 [CNDR-89, 12,13-desoxy-epothilone F]	–	–	BLD	only resulted in an increase of the stabilized MT biomarker at 10 mg/kg	2.3 10^−6 cm/s	63 10^−6 cm/s	24 ng/g	6.8 ng/mL	3.5	13 ng/g	Brain acetyl-tubulin relative to vehicle (brain acetyl-tubulin; 3 mg/kg i.p.): increase of acetyl-tubulin relative to vehicle; Brain acetyl-tubulin relative to vehicle (brain acetyl-tubulin; 10 mg/kg i.p.): no effect
142 ng/g	319 ng/mL	C/C(=C\c1csc(C)n1)[C@@H]1C[C@@H]2O[C@]2(C)CCC[C@H](C)[C@H](O)[C@@H](C)C(=O)C(C)(C)[C@@H](O)CC(=O)N1 [CNDR-90, ixabepilone, reference compound]	107 ng/g	0.4	–	–	–	–	–	–	–	–	Kp at 24 h ([3]; male, B6C3F1, mouse, brain/plasma, ip, 10 mg/kg): 2.6; concentration at 24 h ([3]; male, B6C3F1, mouse, plasma, ip, 10 mg/kg): 41 ng/mL
85 ng/g	1290 ng/mL	CC(=O)O[C@H]1C(=O)[C@@]2(C)[C@H]([C@H](OC(=O)c3ccccc3)[C@]3(O)C[C@H](OC(=O)[C@H](O)[C@@H](NC(=O)c4ccccc4)c4ccccc4)C(C)=C1C3(C)C)[C@]1(OC(C)=O)CO[C@@H]1C[C@@H]2O [Paclitaxel, reference compound]	–	–	–	–	–	–	–	–	0.07	–	Effect in Tg mice that over-express human tau ([4]; drug absorption at peripheral neuromuscular junctions): increased MT density and marked improvement in motor function

SMILES	concentration at 2 h ([3]; male, B6C3F1, mouse, brain, ip)	concentration at 2 h [3, 10]	concentration at 24 h [3, 8]	Kp at 2 h [3, 9]	Plasma drug level ([3]; i.p. 10 mg/kg, 24 hours)	ON acetyl-tubulin relative to vehicle (in words) [5]	Papp (A-B) [1]	Papp (B-A) [1]	Brain drug level ([3]; i.p. 5 mg/kg, 2 hours)	Plasma drug level ([3]; i.p. 5 mg/kg, 2 hours)	B/P (Brain-to-Plasma ratio) ([3]; i.p. 5 mg/kg, 2 hours)	Brain drug level ([3]; i.p. 10 mg/kg, 24 hours)	also measured
C/C1=C/C[C@@H](/C(C)=C/c2csc(C)n2)OC(=O)C[C@H](O)C(C)(C)C(=O)[C@H](C)[C@@H](O)[C@@H](C)CCC1 [CNDR-66, Epothilone D]	109 ng/g	14 ng/mL	64 ng/g	7.6	BLD	elevation of acetyl-tubulin at all doses	–	–	–	–	–	–	Papp A→B at 2 h, 5 µM (P-gp (human MDR1)): 30 ×10⁻⁶ cm/s; Papp B→A at 2 h, 5 µM (P-gp (human MDR1)): 46.8 ×10⁻⁶ cm/s; efflux ratio at 2 h, 5 µM (P-gp (human MDR1)): 1.6; Efflux Ratio (B-A)/(A-B) [1]: near unity; Brain acetyl-tubulin levels (brain acetyl-tubulin; single 1 mg/kg, 7 days after dosing): significant increase of brain acetyl-tubulin; Brain acetyl-tubulin levels (brain acetyl-tubulin; single 3 mg/kg, 6 and 10 days after dosing): increased acetyl-tubulin levels; Brain acetyl-tubulin levels (brain acetyl-tubulin; single 3 mg/kg, 7 days after dosing): increase of acetyl-tubulin; Brain acetyl-tubulin levels (brain acetyl-tubulin; single 3 mg/kg, 14 days after dosing): statistically insignificant change; Brain acetyl-tubulin levels (brain acetyl-tubulin; single 6 mg/kg, 7 days after dosing, compared with 3 mg/kg): not further increased; Inhibition of Pgp transport of digoxin (in words) [2]: potent inhibitor of Pgp transport; Brain elimination half-life compared with plasma ([3]; full pharmacokinetic analysis, data not shown): far exceeded that observed in the plasma; concentration at 7 days [3, 7]: 8.3 ng/g; concentration at 10 days [3, 7]: 1.8 ng/g; Effect in Tg mice that express mutant human tau [4]: improve CNS axonal integrity, MT density and cognitive performance; Amount of acetyl-tubulin in PC12 cells [6]: significant concentration-dependent increase
